# Measurements from ChEMBL document CHEMBL1137548, “Synthesis and evaluation of naphthyridine compounds as antimalarial agents” (Bioorg Med Chem Lett, 2007).
# What was measured:
# Plasmodium falciparum = experiment: Antimalarial activity against chloroquine-resistant Plasmodium falciparum W2; type: functional, organism-based
# [1] = Toxicity in Swiss mouse after 10 days; type: organism-based; conditions: in vivo
# Method in brief: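 Acute toxicity: a single drug injection into four non-infected random-bred Swiss mice, with deaths recorded 10 days after injection.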
# Plasmodium berghei = experiment: Antimalarial activity against Plasmodium berghei infected Swiss mice (Mus musculus) by intraperitoneal dose; type: functional; conditions: ip
# Method in brief: (§1)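 Infected mice dosed i.p. once daily for 4 days, with the first dose 1 h after i.p. inoculation with parasites. ED50 is the dose giving 50% inhibition of parasite growth versus vehicle-treated controls (equal volume of vehicle), read from a plot of activity (% of control) against log dose. P. berghei is the sensitive strain and P. yoelii nigeriensis the multidrug-resistant strain.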
# [2] = test system: Plasmodium yoelii nigeriensis; experiment: Antimalarial activity against Plasmodium yoelii nigeriensis infected Swiss mice (Mus musculus) by intraperitoneal dose; type: functional; conditions: ip; method in brief: as §1
# [3] = Therapeutic index, ratio of LD50 for Swiss mice (Mus musculus) to […] for Plasmodium berghei infected Swiss mice (Mus musculus); conditions: read-out: Ratio LD50/ED50
# Method in brief: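 Ratio of acute LD50 to P. berghei ED50 in mice. LD50: one injection into four non-infected random-bred Swiss mice, deaths scored at 10 days. ED50: i.p. dosing once daily for 4 days, starting 1 h after i.p. parasite inoculation. Parasite growth inhibition is taken against vehicle-treated controls, and the value is read from % of control versus log dose.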
# Mastomys coucha = experiment: Toxicity against Mastomys coucha assessed as methemoglobin levels at 15 mg/kg after 3 days; type: organism-based; parameters: dose 15 mg/kg; conditions: in vivo, 72 h
# Method in brief: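 Mastomys coucha dosed at 15 mg/kg per day for 3 days, then blood methemoglobin measured as % MetHb. A vehicle group served as control. Values are mean±SEM per group from a set of three experiments.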
Compound,IC50 (Plasmodium falciparum) [nM],LD50 at 240 h [1] [mg/kg],ED50 (Plasmodium berghei) [mg/kg],ED50 [2] [mg/kg],selectivity ratio [3],Activity (Mastomys coucha) [%]
CCOc1cc(NC(C)(C)CCCN)c2ncccc2n1,77,155,0.95,0.89,163,-0.12
CCOc1cc(NC2(CCCN)CC2)c2nc(OC)ccc2n1,45,> 200,0.72,0.65,> 278,-0.1
CCOc1cc(NC2(CCCN)CC2)c2nc(C(F)(F)F)ccc2n1,58,> 200,0.75,0.68,> 267,0.095
CC(C)Oc1cc(NC2(CCCN)CC2)c2nc(C(F)(F)F)ccc2n1,55,> 200,0.26,0.23,> 769,0.14
CC(C)Oc1cc(NC(C)(C)CCCN)c2ncccc2n1,110,167,0.33,0.28,506,-0.15
CCOc1cc(NC2(CCCN)CC2)c2ncccc2n1,72,161,0.88,1,183,-0.12
CC(C)Oc1cc(NC2(CCCN)CC2)c2ncccc2n1,100,175,0.29,0.38,603,-0.1
COc1cc(NC2(CCCN)CC2)c2ncccc2n1,57,145,1.6,1.4,91,0.1
COc1ccc2nc(OC(C)C)cc(NC3(CCCN)CC3)c2n1,47,> 200,0.31,0.41,> 645,-0.12
COc1cc(NC(C)(C)CCCN)c2nc(C(F)(F)F)ccc2n1,21,> 200,1.5,1.7,> 133,-0.11
COc1cc(NC(C)(C)CCCN)c2nc(OC)ccc2n1,33,> 200,1.6,2,> 125,0.13
COc1cc(NC(C)(C)CCCN)c2ncccc2n1,65,130,1.8,2.1,72,0.1
CCN(CC)CCCC(C)Nc1ccnc2cc(Cl)ccc12 (stereo unspecified) [CHLOROQUINE],–,–,2,–,–,–
COc1cc(NC(C)CCCN)c2ncccc2c1 (stereo unspecified) [PRIMAQUINE],> 10000,55,–,–,–,3.4
